# From ChEMBL document CHEMBL1150111, “Natural products inhibiting Candida albicans secreted aspartic proteases from Lycopodium cernuum” (J Nat Prod, 2002)
# Active and inactive are the calls of the source. The calls are words filed in the database; no cut-off is given here.
# System: Candida albicans
# Experiment: (§1) Inhibition of Candida albicans secreted aspartic protease
# How it was run: (§2)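 Candida albicans secreted aspartic protease (SAP) inhibition assay run by the earlier published method. Aspartic protease inhibitor pepstatin A served as positive control. Activity is reported as IC50 in µg/mL.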
row,SMILES,Activity
1,CC(=O)OC[C@]1(C)[C@@H]2C[C@H](OC(C)=O)[C@@]3(O)C[C@]4(C)CC[C@@H]5[C@](C)(CC[C@H](OC(C)=O)[C@]5(C)C(=O)O)[C@H]4CC[C@@H]3[C@@]2(C)CC[C@H]1OC(C)=O,inactive
2,CC(=O)O[C@H]1CC[C@@]2(C)[C@@H](CC[C@@]3(C)C[C@@]4(O)[C@H](CC[C@@H]32)[C@@]2(C)CC[C@@H](OC(C)=O)C(C)(C)[C@@H]2C[C@@H]4O)[C@@]1(C)C(=O)O,inactive
3,CC1(C)[C@H](O)CC[C@@]2(C)[C@H]1CC[C@]1(O)C[C@]3(C)CC[C@@H]4[C@](C)(CC[C@H](O)[C@]4(C)C(=O)O)[C@H]3CC[C@@H]12,inactive
4,CC(=O)O[C@H]1CC[C@@]2(C)[C@@H](CC[C@@]3(C)CC4=C(CC[C@@H]32)[C@@]2(C)CC[C@@H](OC(C)=O)C(C)(C)[C@@H]2CC4)[C@@]1(C)C(=O)O,inactive
5,CC(=O)O[C@H]1CC[C@@]2(C)[C@@H](CC[C@@]3(C)C[C@@]4(O)[C@H](O)C[C@H]5C(C)(C)[C@H](OC(C)=O)CC[C@]5(C)[C@H]4CC[C@@H]32)[C@@]1(C)C(=O)O,inactive
6,COC(=O)[C@@]1(C)[C@H](O)CC[C@@]2(C)[C@H]1CC[C@@]1(C)CC3=CC(=O)[C@@H]4[C@](C)(CC[C@@H](O)[C@]4(C)CO)[C@H]3CC[C@@H]12,inactive

# Continued, values first:
row,Activity,SMILES
1,inactive,CC1(C)[C@@H](O)CC[C@@]2(C)[C@H]1CC[C@@]1(C)CC3=CC[C@H]4C(C)(C)[C@@H](O)CC[C@]4(C)[C@H]3CC[C@@H]12
2,inactive,CC1(C)[C@H](O)CC[C@]2(C)[C@H]3CC[C@H]4[C@@](C)(CC[C@@H]5[C@]4(C)CC[C@H](O)[C@]5(C)C(=O)O)CC3=CC[C@@H]12
3,inactive,COC(=O)[C@]1(C)[C@@H]2CC[C@@]3(C)CC4=CC(=O)[C@@H]5[C@](C)(CC[C@@H](O)[C@]5(C)CO)[C@H]4CC[C@@H]3[C@@]2(C)CC[C@@H]1O
4,inactive,CC1(C)[C@@H](O)CC[C@@]2(C)[C@H]1CC[C@@]1(C)CC3=CC[C@H]4C(C)(C)[C@H](O)CC[C@]4(C)[C@H]3CC[C@@H]12
5,inactive,CC(=O)O[C@H]1CC[C@@]2(C)[C@@H](CC[C@@]3(C)CC4=CC[C@H]5C(C)(C)[C@H](OC(C)=O)CC[C@]5(C)[C@H]4CC[C@@H]32)[C@@]1(C)C(=O)O
6,inactive,CC1(C)[C@H](O)CC[C@]2(C)[C@H]3CC[C@H]4[C@@](C)(CC[C@@H]5[C@]4(C)CC[C@H](O)[C@]5(C)C(=O)O)C[C@]3(O)[C@@H](O)C[C@@H]12
7,inactive,CC1(C)[C@H](O)CC[C@]2(C)[C@H]3CC[C@H]4[C@@](C)(CC[C@@H]5[C@]4(C)CC[C@@H](O)[C@]5(C)CO)CC3=CC(=O)[C@@H]12
8,inactive,CC(=O)O[C@H]1CC[C@@]2(C)[C@@H](CC[C@@]3(C)C[C@@]4(O)CC[C@H]5C(C)(C)[C@H](OC(C)=O)CC[C@]5(C)[C@H]4CC[C@@H]32)[C@@]1(C)C(=O)O
9,inactive,C[C@@]12CC[C@@H]3[C@](C)(CC[C@H](O)[C@]3(C)C(=O)O)[C@H]1CC[C@H]1C(=CC[C@@H]3[C@]1(C)CC[C@@H](O)[C@]3(C)CO)C2

# System: not listed separately
# Experiment: as §1
# How it was run: as §2
row,IC50 [µg/mL],SMILES
1,0.0015,CC(C)CC(=O)N[C@H](C(=O)N[C@H](C(=O)N[C@@H](CC(C)C)[C@@H](O)CC(=O)N[C@@H](C)C(=O)N[C@@H](CC(C)C)[C@@H](O)CC(=O)O)C(C)C)C(C)C [PEPSTATIN]
2,8.5,O=C(/C=C/c1ccc(O)cc1)OC[C@H]1O[C@@H](Oc2ccc(-c3cc(=O)c4c(O)cc(O)cc4o3)cc2)[C@H](OC(=O)/C=C/c2ccc(O)cc2)[C@@H](O)[C@@H]1O
3,20,C[C@@]12CC[C@@H]3[C@](C)(CC[C@H](O)[C@]3(C)C(=O)O)[C@H]1CC[C@@H]1[C@@]3(C)CC[C@@H](O)[C@](C)(CO)[C@@H]3C[C@H](O)[C@@]1(O)C2 [LYCERNUIC ACID C]
